From ChEMBL document CHEMBL1138564, “Microwave-induced synthesis and anti-microbial activities of 7,10,11,12-tetrahydrobenzo[c]acridin-8(9H)-one derivatives” (2009)
≈ marks a conversion by molar mass, not a printed value. Calls of active or inactive are those of the source. The rule behind the calls is not given here.

Experiments:
Type in all cases: functional
Escherichia coli [1] = assay: Antimicrobial activity against Escherichia coli NCIM 2065 at 1000 ug/disk after 24 hrs by disk diffusion method; details: NCIM 2065, 24 h, read-out: DIZ
Method in brief: (§1)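 Disc diffusion on Mueller–Hinton agar. 100 µl of bacterial suspension at 10⁸ CFU/ml is spread on the plate. Discs carry test compounds at two loadings, dissolved in DMSO; DMSO alone serves as negative control. Ofloxacin disc is the positive reference. Plates are incubated at 37 °C for 24 h, and the inhibition zone diameter is measured.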

Bacillus subtilis [2] = assay: Antimicrobial activity against Bacillus subtilis NCIM 2063 at 1000 ug/disk after 24 hrs by disk diffusion method; details: NCIM 2063, 24 h, read-out: DIZ; method in brief: as §1
Bacillus cereus [3] = assay: Antimicrobial activity against Bacillus cereus NCIM 2155 at 500 ug/disk after 24 hrs by disk diffusion method; details: NCIM 2155, 24 h, read-out: DIZ; method in brief: as §1
Bacillus cereus [4] = assay: Antimicrobial activity against Bacillus cereus NCIM 2155 at 1000 ug/disk after 24 hrs by disk diffusion method; details: NCIM 2155, 24 h, read-out: DIZ; method in brief: as §1
Aliivibrio fischeri [5] = assay: Antimicrobial activity against Vibrio fischeri NCIM 2154 at 500 ug/disk after 24 hrs by disk diffusion method; details: NCIM 2154, 24 h, read-out: DIZ
Method in brief: (§2)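 Disc diffusion. 100 µl of bacterial suspension at 10⁸ CFU/ml was spread on Mueller–Hinton agar. Discs loaded with test compound dissolved in DMSO were placed on the lawn, with a DMSO-only disc as negative control. Plates were incubated at 37 °C for 24 h, and the inhibition zone diameter was measured.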

Aliivibrio fischeri [6] = assay: Antimicrobial activity against Vibrio fischeri NCIM 2154 at 1000 ug/disk after 24 hrs by disk diffusion method; details: NCIM 2154, 24 h, read-out: DIZ; method in brief: as §2
[7] = tested on: Rhodococcus corynebacterioides; assay: Antimicrobial activity against Corynebacterium rubrum NCIM 2252 at 500 ug/disk after 24 hrs by disk diffusion method; details: Rhodococcoides corynebacterioides, NCIM 2252, 24 h; read-out: DIZ; method in brief: as §1
[8] = tested on: Rhodococcus corynebacterioides; assay: Antimicrobial activity against Corynebacterium rubrum NCIM 2252 at 1000 ug/disk after 24 hrs by disk diffusion method; details: Rhodococcoides corynebacterioides, NCIM 2252, 24 h; read-out: DIZ; method in brief: as §1
Staphylococcus = assay: Antimicrobial activity against Staphylococcus albus NCIM 2178 at 1000 ug/disk after 24 hrs by disk diffusion method; details: NCIM 2178, 24 h, read-out: DIZ; method in brief: as §2
Proteus vulgaris [9] = assay: Antimicrobial activity against Proteus vulgaris NCIM 2027 at 500 ug/disk after 24 hrs by disk diffusion method; details: NCIM 2027, 24 h, read-out: DIZ; method in brief: as §1
Proteus vulgaris [10] = assay: Antimicrobial activity against Proteus vulgaris NCIM 2027 at 1000 ug/disk after 24 hrs by disk diffusion method; details: NCIM 2027, 24 h, read-out: DIZ; method in brief: as §1
Aspergillus flavus [11] = assay: Antimicrobial activity against Aspergillus flavus NCIM 902 at 1000 ug/disk after 72 hrs by disk diffusion method; details: NCIM 902, 72 h, read-out: DIZ
Method in brief: (§3)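 Disc diffusion on Sabouraud's dextrose agar. 100 µl of fungal suspension at 10⁶ CFU/ml is spread on the plate. Discs carry test compounds at two loadings in DMSO; DMSO alone is the negative control. Clotrimazole disc is the positive reference. Plates are incubated at 27 °C for 72 h, and the zone of inhibition diameter is measured.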

Rhodotorula mucilaginosa [12] = assay: Antimicrobial activity against Rhodotorula rubra NCIM 3174 at 500 ug/disk after 72 hrs by disk diffusion method; details: NCIM 3174, 72 h, read-out: DIZ
Method in brief: (§4)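 Fungal disc diffusion. 100 µl of suspension at 10⁶ CFU/ml was spread on Sabouraud's dextrose agar. Discs carrying test compound in DMSO were applied, with a DMSO-only disc as negative control. Plates were incubated at 27 °C for 72 h, and the zone of inhibition diameter was measured.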

Rhodotorula mucilaginosa [13] = assay: Antimicrobial activity against Rhodotorula rubra NCIM 3174 at 1000 ug/disk after 72 hrs by disk diffusion method; details: NCIM 3174, 72 h, read-out: DIZ; method in brief: as §4
Aspergillus fumigatus [14] = assay: Antimicrobial activity against Aspergillus fumigatus NCIM 902 at 500 ug/disk after 72 hrs by disk diffusion method; method in brief: as §3
Aspergillus fumigatus [15] = assay: Antimicrobial activity against Aspergillus fumigatus NCIM 902 at 1000 ug/disk after 72 hrs by disk diffusion method; method in brief: as §3
Aspergillus parasiticus [16] = assay: Antimicrobial activity against Aspergillus parasiticus NCIM 904 at 1000 ug/disk after 72 hrs by disk diffusion method; details: NCIM 904, 72 h, read-out: DIZ; method in brief: as §3
Penicillium chrysogenum [17] = assay: Antimicrobial activity against Penicillium chrysogenum NCIM 707 at 500 ug/disk after 72 hrs by disk diffusion method; method in brief: as §3
Penicillium chrysogenum [18] = assay: Antimicrobial activity against Penicillium chrysogenum NCIM 707 at 1000 ug/disk after 72 hrs by disk diffusion method; details: NCIM 707, 72 h, read-out: DIZ; method in brief: as §3
Lipomyces lipofer [19] = assay: Antimicrobial activity against Lipomyces lipofer NCIM 3252 at 500 ug/disk after 72 hrs by disk diffusion method; details: NCIM 3252, 72 h, read-out: DIZ; method in brief: as §3
Lipomyces lipofer [20] = assay: Antimicrobial activity against Lipomyces lipofer NCIM 3252 at 1000 ug/disk after 72 hrs by disk diffusion method; details: NCIM 3252, 72 h, read-out: DIZ; method in brief: as §3
Klebsiella aerogenes = assay: Antimicrobial activity against Klebsiella aerogenes NCIM 2239 at 1000 ug/disk after 24 hrs by disk diffusion method; details: NCIM 2239, 24 h, read-out: DIZ; method in brief: as §1
Pseudomonas aeruginosa = assay: Antimicrobial activity against Pseudomonas aeruginosa NCIM 2200 at 1000 ug/disk after 24 hrs by disk diffusion method; details: NCIM 2200, 24 h, read-out: DIZ; method in brief: as §1
Aspergillus flavus [21] = assay: Antimicrobial activity against Aspergillus flavus NCIM 902 after 72 hrs by serial dilution method; details: NCIM 535, 72 h, in the assay text read “NCIM 535” for “NCIM 902”
Method in brief: (§5)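 MIC by broth dilution in Sabouraud's dextrose broth, only for fungi sensitive in disc diffusion. Two-fold serial dilutions of compounds are made in 1 ml broth per tube, range 3.9 to 1000. Inoculated tubes are incubated at 27 °C for 72 h.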

Rhodotorula mucilaginosa [22] = assay: Antimicrobial activity against Rhodotorula rubra NCIM 3174 after 72 hrs by serial dilution method; details: NCIM 3174, 72 h
Method in brief: (§6)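 MIC by broth dilution in Sabouraud's dextrose broth, run only on fungi found sensitive in the disc assay. Twofold serial dilutions were made in 1 ml broth per tube, covering 3.9 to 1000. Inoculated tubes were incubated at 27 °C for 72 h.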

Aspergillus parasiticus [23] = assay: Antimicrobial activity against Aspergillus parasiticus NCIM 904 after 72 hrs by serial dilution method; details: NCIM 904, 72 h; method in brief: as §5
Trichoderma viride [24] = assay: Antimicrobial activity against Trichoderma viride NCIM 1195 after 72 hrs by serial dilution method; details: NCIM 1195, 72 h; method in brief: as §6
Trichoderma viride [25] = assay: Antimicrobial activity against Trichoderma viride NCIM 1195 at 500 ug/disk after 72 hrs by disk diffusion method; details: NCIM 1195, 72 h, read-out: DIZ; method in brief: as §4
Trichoderma viride [26] = assay: Antimicrobial activity against Trichoderma viride NCIM 1195 at 1000 ug/disk after 72 hrs by disk diffusion method; details: NCIM 1195, 72 h, read-out: DIZ; method in brief: as §4
Escherichia coli [27] = assay: Antimicrobial activity against Escherichia coli NCIM 2065 after 24 hrs by serial dilution method; details: NCIM 2065, 24 h
Method in brief: (§7)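 Broth dilution MIC in nutrient broth, run only for organisms found sensitive in disc diffusion. Compounds are two-fold serially diluted in 1 ml sterile broth per tube, spanning 3.9 to 1000. Inoculated tubes are incubated at 37 °C for 24 h.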

Bacillus subtilis [28] = assay: Antimicrobial activity against Bacillus subtilis NCIM 2063 after 24 hrs by serial dilution method; details: NCIM 2063, 24 h; method in brief: as §7
Aliivibrio fischeri [29] = assay: Antimicrobial activity against Vibrio fischeri NCIM 2154 after 24 hrs by serial dilution method; details: NCIM 2154, 24 h

`CC1(C)CC(=O)C2=C(C1)Nc1c(ccc3ccccc13)C2c1ccc(O)cc1` (configuration not stated) showed a zone of inhibition at 1000 µg/disc (Escherichia coli [1]) of 12 mm, a zone of inhibition at 1000 µg/disc (Bacillus subtilis [2]) of 10 mm and a zone of inhibition at 500 µg/disc (Bacillus cereus [3]) of 9 mm. The zone of inhibition at 1000 µg/disc (Bacillus cereus [4]) was 11 mm, the zone of inhibition at 500 µg/disc (Aliivibrio fischeri [5]) was 7 mm and the zone of inhibition at 1000 µg/disc (Aliivibrio fischeri [6]) was 9 mm. For the same molecule, the zone of inhibition at 500 µg/disc [7] was 7 mm, the zone of inhibition at 1000 µg/disc [8] was 10 mm and the zone of inhibition at 1000 µg/disc (Staphylococcus) was 8 mm. It also gave a zone of inhibition at 500 µg/disc (Proteus vulgaris [9]) of 7 mm, a zone of inhibition at 1000 µg/disc (Proteus vulgaris [10]) of 9 mm and a zone of inhibition at 1000 µg/disc (Aspergillus flavus [11]) of 12 mm. The zone of inhibition at 500 µg/disc (Rhodotorula mucilaginosa [12]) was 21 mm, the zone of inhibition at 1000 µg/disc (Rhodotorula mucilaginosa [13]) was 23 mm and the “diameter of the inhibition zone (DIZ)” value (Aspergillus fumigatus [14]) was “inactive”. For the same molecule, the “diameter of the inhibition zone (DIZ)” value (Aspergillus fumigatus [15]) was “inactive”, the zone of inhibition at 1000 µg/disc (Aspergillus parasiticus [16]) was 14 mm and the “diameter of the inhibition zone (DIZ)” value (Penicillium chrysogenum [17]) was “inactive”. For the same molecule, the zone of inhibition at 1000 µg/disc (Penicillium chrysogenum [18]) was 9 mm, the zone of inhibition at 500 µg/disc (Lipomyces lipofer [19]) was 7 mm and the zone of inhibition at 1000 µg/disc (Lipomyces lipofer [20]) was 10 mm. It also gave a zone of inhibition at 1000 µg/disc (Klebsiella aerogenes) of 12 mm, a zone of inhibition at 1000 µg/disc (Pseudomonas aeruginosa) of 9 mm and an MIC (Aspergillus flavus [21]) of 31.2 µg/mL (≈ 84.4 µM). The MIC (Rhodotorula mucilaginosa [22]) was 3.9 µg/mL (≈ 10.6 µM), the MIC (Aspergillus parasiticus [23]) was 7.8 µg/mL (≈ 21.1 µM) and the MIC (Trichoderma viride [24]) was 31.2 µg/mL (≈ 84.4 µM). It also gave a zone of inhibition at 500 µg/disc (Trichoderma viride [25]) of 10 mm, a zone of inhibition at 1000 µg/disc (Trichoderma viride [26]) of 12 mm and an MIC (Escherichia coli [27]) of 31.2 µg/mL (≈ 84.4 µM). The MIC (Bacillus subtilis [28]) was 62.5 µg/mL (≈ 169 µM) and the MIC (Aliivibrio fischeri [29]) was 125 µg/mL (≈ 338 µM).
